Source: PubChem BioAssay
b-catenin transl: alters nuclear translocation of beta-catenin in HeLa cells; immunofluorescence imaging; 190,000 compounds, 0.3% hits; nuclear translocation activity, % at 5 µM;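 active = nuclear translocation activity above 50% at 5 µM, with a well cell count of 50 or more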;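 also: per-cell ratio of nuclear to cytoplasmic median beta-catenin stain intensity; plate controls were DMSO negative control for no effect and GSK-3 inhibitor IX positive control for full effect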
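System: Human HeLa cells, endogenous beta-catenin | Compound dosing: 5 µM primary, 0.02–20 µM confirmation | Timing: 24 h compound exposure at 37°C, 5% CO2 | Measured by: Fluorescence imaging of beta-catenin antibody stain plus DAPI | Read-out basis: % activation of per-cell nuclear versus cytoplasmic median beta-catenin signal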
STAT3 inh: STAT3 signaling inhibition; inhibition, % at 5.5 µM; U3A cells, IL-6 STAT3-luciferase reporter, luminescence; host cell line lacks STAT1; 190,000 compounds, 0.89% hits;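 active = inhibition above the mean inhibition across all screened compounds plus 3 SD, cut at about 44% in these data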;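 also: 0% = DMSO only wells and 100% = 100 µM nifuroxazide control wells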
MT stabilizer: microtubule stabilization, imaging screen; 200,000 compounds, 0.83% hits; HeLa tubulin immunostaining HCS, 24 h; share of cells brighter than vehicle mean+2SD; % tubulin-high responders, % at 10 µM; AID 2205;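 active = plate Z-score above 3 for both tubulin-high and condensed-nucleus cell shares, with cell loss under 80%, at 10 µM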;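 also: anti alpha tubulin signal scored within the nucleus-defined area of each cell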
STAT1 inh: inhibitors of IFN-gamma induced STAT1 signaling; inhibition, % at 5.5 µM; NIH 3T3 STAT1-luciferase reporter, luminescence; 200,000 compounds, 0.35% hits;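 active = inhibition above a set limit, the mean inhibition across all tested compounds plus 3 SD, cut at about 34% in these data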;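 also: 0% = IFN-gamma with DMSO and 100% = IFN-gamma with 300 µM nifuroxazide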
STAT3 act: increases IL-6 driven STAT3 reporter signal; AID 871; activation (% of control), % at 5.6 µM; 190,000 compounds, 0.91% hits; U3A cells, IL-6 STAT3-luciferase reporter, luminescence; 100% = signal with IL-6 EC80 alone;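 active = activation above the screen-wide mean of compound activation plus 3 SD, cut at about 130% in these data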;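 also: 0% = background luminescence of wells with medium and substrate only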
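Test system: STAT3-luciferase reporter U3A cells; Detection: reporter luminescence signal; Times: 1 h compound pre-exposure, 6 h IL-6 stimulation, 37 °C; Benchmarks: IL-6-only high control; Also added: IL-6 stimulus at 33 ng/mL final.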
* hit, by the source's call; i = inactive; / = not tested or not shown. An excerpt weighted towards active compounds, which were near 2.4% of everything screened.

SMILES | b-catenin transl | STAT3 inh | MT stabilizer | STAT1 inh | STAT3 act
Cc1ccc2c(c1)Oc1ccccc1C=C2C(=O)O | 0 | 6 | 4 | -11 | 98
O=C(CCN1CCCCC1)N/N=C/c1c[nH]c2ccccc12 | 2 | / | / | / | /
Cc1ccc(S(=O)(=O)Nc2cc(=O)[nH]c3c2CCC3)cc1 | -4 | / | / | / | /
Cc1cc(C)n(-c2nnc3c4ccccc4n(C)c3n2)n1 | 0 | / | / | / | /
Cc1ccc(-n2nnnc2SCC(=O)c2cc(C)n(-c3cc(C)on3)c2C)cc1 | 6 | -6 | 7.5* | 7 | 108
COC(=O)c1c(C)oc2ccc(N(C(=O)c3ccncc3)S(=O)(=O)c3ccc(C)cc3)cc12 | 162* | 29 | 13 | 17 | 76
COc1ccc(NC(=O)c2c(Cl)n(C)c3ccccc23)cc1 | 3 | -36 | 49* | -21 | 144*
COc1cc(/C=N/NC(=O)c2[nH]nc3c2CCc2ccccc2-3)ccc1O | 34 | 2 | 24* | -2 | 99
O=C(Nc1ccccc1)Nc1nnc(-c2ccccc2)o1 | 0 | 12 | 2 | -8 | 92
COc1ccccc1-c1cc(C(=O)NCc2cccs2)no1 | -1 | 18 | 2 | -5 | 88
CC(=O)Cc1nsc(NC(=O)c2ccc(-c3cccc(Cl)c3)o2)n1 | -1 | 12 | 14* | -7 | 96
COc1cc(/C=N/NC(=O)c2ccccc2)ccc1O | -2 | 3 | 10 | -22 | 99
c1ccc(-c2noc(-c3ccncc3)n2)nc1 | -6 | 34 | 5 | -26 | 72
CC1CC(=O)C2=C(C1)Nc1ccccc1N=C2 (stereo unspecified) | / | -4 | 1 | 10 | 104
CCOC(=O)Nc1ccc2nc(N3CCCCCC3)sc2c1 | 84* | / | / | / | /
COc1ccc(-c2nc(SCC(=O)Nc3nccs3)c(-c3ccc(Cl)cc3)[nH]2)cc1 | 0 | -6 | 15* | -9 | 105
COc1ccccc1NS(=O)(=O)c1cccc(NC(=O)c2[nH]c(C)c(C(C)=O)c2C)c1 | 0 | / | / | / | /
O=C(c1ccco1)N1CCN(C(=O)N2c3ccccc3Sc3ccccc32)CC1 | 35 | -22 | 14* | -1 | 122
COc1cc(C(=O)Nc2ccc3c(c2)CCN3C(C)=O)cc(OC)c1OC | 0 | 11 | 22* | 1 | 94
CC(=O)c1ccc(Nc2ccc(-c3ccccc3C)nn2)cc1 | 0 | 4 | 4 | -47 | 98
COc1cc(NC(=S)NC(=O)c2ccccc2F)ccc1NC(=O)c1ccco1 | 0 | 3 | 15* | 3 | 100
Cc1ccc(NC(=O)c2ccc(OCC3CCCO3)cc2)cc1 (stereo unspecified) | / | -10 | 4 | -35 | 106
O=C(CCl)Nc1cc(SCC(O)CO)cc([N+](=O)[O-])c1 (stereo unspecified) | 11 | 98* | 93 | 54* | 20
Cc1csc(NC(=O)CSc2nnc3c4ccccc4nc(C(C)(C)C)n23)n1 | 58* | 6 | 46* | 2 | 105
COCCNC(=O)c1cc(-c2ccccc2OC)on1 | 3 | 13 | 31* | -11 | 94
SMILES | b-catenin transl | STAT3 inh | MT stabilizer | STAT1 inh | STAT3 act
C=CCn1c(C)cc(C(=O)CN2NS(=O)(=O)c3ccccc3C2=O)c1C | 2 | -2 | 8.6* | -47 | 103
Cc1cc(C)cc(OC(=O)C23CCC(C)(C(=O)O2)C3(C)C)c1 (stereo unspecified) | -6 | 6 | 5 | 1 | 100
CC(=O)Nc1ccc(S(=O)(=O)N(C)CC(=O)OCC(=O)Nc2cccnc2Cl)cc1 | 0 | -2 | 3 | -11 | 99
CC(=O)C1=C(O)C(=O)N(C)C1c1ccccc1[N+](=O)[O-] (stereo unspecified) | 4 | / | / | / | /
CCOc1ccc2nc(NC(=O)CS(=O)(=O)c3ccccc3)sc2c1 | -1 | 3 | 4 | -15 | 100
c1ccc2c(-c3c[nH]c4ccccc34)c3ccccc3nc2c1 | 10 | 19 | 28 | 3 | 92
S=C(NCc1cccnc1)Nc1ccc(Oc2ccc(Cl)cc2)cc1 | -1 | / | / | / | /
COc1ccc(CCNC(=O)CSc2nc3c(c(=O)n(C)c(=O)n3C)n2C)cc1OC | -3 | 1 | 3 | 3 | 102
O=C1CC(c2ccccc2)Sc2ccccc2N1 (stereo unspecified) | -5 | -36 | 4 | -17 | 135*
CCCCC(=O)NNC(=S)NCc1ccccc1 | -4 | 11 | 3 | 1 | 93
CC(Oc1ccc(Cl)cc1)C(=O)NCCN1C(=O)S/C(=C\c2cccnc2)C1=O (stereo unspecified) | 0 | 2 | 1 | 8 | 96
Nc1cc([N+](=O)[O-])ccc1N1C(=O)CCCC1=O | 0 | / | / | / | /
Cc1nn(-c2ccccc2)c2sc(C(=O)N(CC(=O)NC3CCCC3)Cc3ccco3)cc12 | -2 | -3 | 40* | 4 | 107
Cc1c2ccccc2nc2c(F)c(NCCO)c(F)c(F)c12 | 3 | 8 | 9 | 9 | 95
Nc1ccccc1Nc1cc(-c2cccc(Cl)c2)nn1-c1ccccc1 | 0 | -5 | 3 | -6 | 107
COc1ccc2c(c1)C(=O)N(c1ccccc1C)C(=O)C2(C)C | 0 | 2 | 19* | -8 | 102
c1ccc(-c2noc(-c3ccc4c(c3)OCO4)n2)nc1 | -4 | 107* | 2 | 54* | 12
CC(=O)c1cc(Cl)ccc1OC(=O)c1ccco1 | / | 0 | 3 | 0 | 106
N#C/C(=C(\O)Cc1ccccc1)c1nc2ccccc2[nH]1 | -12 | 14 | 3 | 4 | 91
O=C(Cn1cnc2ccccc2c1=O)NNC(=O)c1ccccc1 | -1 | / | / | / | /
COc1ccccc1N=C1SC(C(=O)Nc2cccc(Cl)c2Cl)C(N)=C1C(N)=O (stereo unspecified) | 62* | / | / | / | /
Cn1c2ccc(F)cc2c2ncn(CCN3CCOCC3)c(=O)c21 | / | 6 | 2 | -4 | 97
Oc1ccccc1-c1nc(N2CCCC2)c2ccccc2n1 | / | 6 | i | 1 | 93
Cc1ccc(OCc2n[nH]c(=S)n2C2CCCCC2)cc1 | -2 | 6 | 2 | -1 | 93
CCCCC(CC)C(=O)Nc1ccc(C)c(O)c1 (stereo unspecified) | -1 | 3 | 1 | 5 | 102
O=C(NC1CCN(C(=O)N2c3ccccc3Sc3ccccc32)CC1)c1ccco1 | -5 | 25 | 13* | 12 | 84
CC(C)C(=O)NC(=S)Nc1ccc(S(=O)(=O)N(C)Cc2ccccc2)cc1 | 2 | 5 | 42* | -4 | 101
CCOC(=O)c1ccc(COc2ccc(C(C)C)cc2)o1 | 4 | -2 | 1 | -14 | 107
CN1CCN(c2ccc([N+](=O)[O-])cc2C(=O)N2CCOCC2)CC1 | 0 | 2 | 3 | -4 | 103
O=C1/C(=C/c2ccncc2)CCC/C1=C\c1ccncc1 | / | 30 | 31* | 1 | 76
